Hits are enriched below; roughly 2.2% of the tested compounds scored in any of these assays.
miR-122 sensor: miR-122 inhibition in Huh7 cells; Huh7 miR-122 Renilla luciferase sensor, 48 h; neutral wells = 0, positive control = 100; activation (reporter increase), % at 12.5 µM; actives 0.3% (n = 340,000); AID 602342;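 active = mean replicate activation score at least 90 and every replicate individually at or above 90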;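 note: higher luciferase means less miR-122 activity so hits act as miR-122 inhibitors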
NR2E3 ag-1: activates human NR2E3 receptor; Q9Y5X4; CHO-S Gal4-NCOR/VP16-NR2E3 two-hybrid, luciferase; inhibition of corepressor binding, % at 3.98 µM; actives 0.35% (n = 360,000);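 active = inhibition above the mean of all tested compounds plus 3 SD, cut at about 70% in these data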;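 note: 0% = DMSO with NR2E3 transfected cells and 100% = cells lacking NR2E3 construct; higher means lower luciferase signal from less NR2E3 corepressor binding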
Target sequence (Q9Y5X4 whole entry, looked up, the tested form may be a part): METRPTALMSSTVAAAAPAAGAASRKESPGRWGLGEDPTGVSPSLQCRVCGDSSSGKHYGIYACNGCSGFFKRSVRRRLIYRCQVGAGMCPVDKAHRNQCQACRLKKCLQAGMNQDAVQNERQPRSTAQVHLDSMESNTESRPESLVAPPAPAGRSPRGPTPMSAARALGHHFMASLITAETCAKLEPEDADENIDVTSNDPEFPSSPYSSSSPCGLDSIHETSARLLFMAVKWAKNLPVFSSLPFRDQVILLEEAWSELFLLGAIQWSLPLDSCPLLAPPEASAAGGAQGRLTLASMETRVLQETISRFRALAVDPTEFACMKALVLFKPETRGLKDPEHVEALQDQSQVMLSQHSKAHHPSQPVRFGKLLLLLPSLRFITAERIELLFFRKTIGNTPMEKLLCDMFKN
NR2E3 ag-2: activates human photoreceptor nuclear receptor NR2E3; Q9Y5X4; GST-NR2E3/biotin-RetCOR TR-FRET, 1536-well; inhibition of corepressor binding, % at 4.78 µM; actives 0.12% (n = 320,000); AID 2300;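 active = percent inhibition above the cutoff of mean plus 3 SD of all tested compounds, set per screening campaign, cut at about 20% in these data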;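 note: 0% = DMSO wells and 100% = biotin wells as full block of FRET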
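Assay system: NR2E3–RetCOR corepressor complex. Quantity: 1.35 nM GST-NR2E3. Buffer or medium: pH 7.5 Tris-based buffer. Reagent: biotinylated RetCOR corepressor at 7 nM final. Schedule: 5 h at 4 °C. Detection: TR-FRET, emission read at 617 and 671 nm. Replicates: one well per compound, singlicate testing.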
697 NFkB inh: lowers PMA/ionomycin-induced NF-kB signal in 697 B cells; 697 B-cell NF-kB luciferase reporter, 16 h; inhibition, % at 4 µM; actives 0.33% (n = 330,000); in the data active = inhibition above about 35%
FGF22 binding: shifts melting point of recombinant human FGF22 | activity (Tm shift, normalised), % at 9.99 µM | Q9HCT0 | recombinant FGF22 thermal shift, SYPRO orange fluorescence; percent of sucrose octasulfate shift, DMSO zero | actives 1.5% (n = 340,000);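 active = mean Tm shift, scaled 0 neutral to 100 positive control, at about 1.3% or above, every replicate too, limit read from the data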
Target sequence (Q9HCT0 whole entry, looked up): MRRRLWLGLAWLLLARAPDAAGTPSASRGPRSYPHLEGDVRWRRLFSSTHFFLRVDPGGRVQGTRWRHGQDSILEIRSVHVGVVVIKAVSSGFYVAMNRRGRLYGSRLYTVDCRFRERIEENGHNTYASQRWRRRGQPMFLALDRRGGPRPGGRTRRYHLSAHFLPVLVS
Jurkat NFkB inh: inhibitors of the PMA/ionomycin-induced NF-kB reporter in Jurkat cells; inhibition, % at 4 µM; PMA/ionomycin-induced NF-kB luciferase reporter, luminescence; actives 0.53% (n = 330,000); in the data active = inhibition above about 50%
NR2E3 ag confirm: confirmation of human NR2E3 agonists; actives 51% (n = 2,300); inhibition, % at 3.98 µM; shares compounds with NR2E3 ag-1; CHO-S mammalian two-hybrid NR2E3-NCOR, luciferase luminescence;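 active = average inhibition above a cutoff equal to the mean inhibition of all tested compounds plus one SD, cut at about 70% in these data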;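 note: 0% = DMSO in NR2E3 cells and 100% = DMSO in cells lacking NR2E3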
VP16 counter: counter-screen for NR2E3 agonists: GAL4-VP16 reporter inhibitors; shares compounds with NR2E3 ag-1; CHO-S GAL4-VP16 luciferase reporter, luminescence; inhibition, % at 3.98 µM; actives 29% (n = 2,300);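 active = mean inhibition above a cutoff equal to the average over all tested compounds plus one standard deviation, cut at about 70% in these data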;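 note: luciferase from a UAS reporter driven by GAL4-VP16 transactivation; 0% = DMSO with VP16-transfected cells and 100% = DMSO with cells lacking VP16; higher means less reporter light so more repression of VP16 activity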
* = called active by the depositor; . = not tested or not shown; [ ] = another dose, or the depositor's remark.

SMILES | miR-122 sensor | NR2E3 ag-1 | NR2E3 ag-2 | 697 NFkB inh | FGF22 binding | Jurkat NFkB inh | NR2E3 ag confirm | VP16 counter
COc1cnc(-c2ccccn2)nc1N(C)C | 10.9 | 62.5 | 0.8 | 4.9 | 0.0 | 16.0 | 52.4 | -13.3
CCCOc1ccc(-c2nnc(-c3cccs3)o2)cc1 | 1.4 | -185.2 | -4.7 | -166.6 | . | -117.0 | . | .
COc1ccccc1OCC(=O)NNC(=O)CCCC(=O)NNC(=O)COc1ccccc1OC | -1.4 | 1.2 | -1.6 | -15.5 | 0.0 | -6.1 | . | .
COc1ccc(S(=O)(=O)N(C)C[C@H]2OCCCC[C@@H](C)Oc3ccc(NC(=O)Nc4ccccc4)cc3C(=O)N([C@@H](C)CO)C[C@@H]2C)cc1 | 2.8[16.7 µM] | . | . | . | -0.1 | . | . | .
Cc1ccc(S(=O)(=O)Nc2ccc3c(c2)C(=O)N([C@@H](C)CO)C[C@H](C)[C@@H](CN(C)C(=O)c2ccncc2)OCCCC[C@@H](C)O3)cc1 | 2.9[16.7 µM] | . | . | . | -0.2 | . | . | .
O=C(NCC[C@@H]1CC[C@H](NS(=O)(=O)c2ccc(F)cc2)[C@H](CO)O1)Nc1ccc(Cl)cc1 | 12.0[16.7 µM] | . | . | . | 0.0 | . | . | .
CC(=O)c1cn(CC(=O)Nc2ccc(C)cc2C)c2ccccc12 | -12.4 | 53.7 | 4.3 | -24.7 | . | 28.0 | 76.9* | 48.9
Cc1sc2ncnc(NCc3ccccc3)c2c1C | -22.2 | 66.9 | 2.3 | -67.2 | . | 30.4 | 89.3* | 70.9*
Cc1sc2ncnc(NCC(C)(C)N3CCOCC3)c2c1C | -11.9 | 91.2* | 2.1 | -36.8 | . | 34.8 | 79.7* | 65.6
COc1ccc(NS(=O)(=O)c2ccc(N3CCOCC3)c(N)c2)cc1 | . | 84.7* | 3.7 | -25.4 | 0.1 | 24.9 | 90.0* | 77.9*
C[C@H]1CN([C@@H](C)CO)S(=O)(=O)c2ccc(C#CC3CCCC3)cc2O[C@H]1CN(C)C(=O)C1CC1 | 46.5[16.7 µM] | . | . | . | -0.3 | . | . | .
OC(c1ccc(F)cc1)c1nc(-c2ccncc2)cs1 (centres undefined) | 6.0 | 79.1* | . | . | 0.1 | . | 83.2* | 71.0*
COCC#Cc1ccc2c(c1)O[C@@H](CN(C)CC1CCOCC1)[C@@H](C)CN([C@H](C)CO)S2(=O)=O | -9.6[16.7 µM] | . | . | . | 0.1 | . | . | .
COc1ccc(Cl)cc1Cn1c(C)c(C(=O)NCc2ccc(F)cc2)sc1=O | . | 48.8 | . | . | -0.2 | . | 45.3 | 1.4
CCC(=O)N1CC[C@@H]2[C@H]1c1cc(C#Cc3ccc(OC)cc3)ccc1N[C@@H]2CO | -9.9[16.7 µM] | . | . | . | 0.2 | . | . | .
OCC1OC(n2ccc3c(NO)ncnc32)C(O)C1O (centres undefined) | . | 101.6* | . | . | -0.8 | . | 99.4* | 92.8*
Oc1ccccc1/C=N/NC(=S)NC1CC2CCC1C2 (centres undefined) | 43.6 | 47.8 | 3.1 | -161.1 | 0.1 | -52.4 | -163.9 | -101.0
C[C@@H]1CCCCO[C@@H](CN(C)C(=O)c2ccncc2)[C@@H](C)CN([C@H](C)CO)C(=O)c2cc(NS(=O)(=O)c3ccccc3)ccc2O1 | 5.7[16.7 µM] | . | . | . | -0.1 | . | . | .
COc1ccc(OC)c(-c2nnc3n2N=C(c2ccc(OC(F)F)c(OCC4CC4)c2)CS3)c1 | . | -14.5 | . | -35.9 | -0.1 | 47.2 | . | .
Cc1ccc(S(=O)(=O)NCc2ccccn2)c(C)c1 | 8.1 | -8.9 | -0.9 | 9.0 | 0.2 | 6.0 | . | .
COc1cccc(CNS(=O)(=O)c2cc(Br)cc3c2N(C(C)=O)C(C)C3)c1 (centres undefined) | 44.4 | -8.8 | 1.3 | 19.2 | . | -6.5 | . | .
Cc1noc(C)c1S(=O)(=O)Nc1cccc2c1O[C@@H](CN(C)C(=O)Nc1ccc(C(F)(F)F)cc1)[C@@H](C)CN([C@H](C)CO)C2=O | -2.3[16.7 µM] | . | . | . | 0.3 | . | . | .
COc1cccc2cc(C(=O)C3=C(O)C(=O)N(CCN4CCOCC4)C3c3ccc(Cl)cc3)oc12 (centres undefined) | . | 0.8 | 4.2 | -1.6 | -0.1 | -7.0 | . | .
O=C(Nc1ccc(Cl)c(Cl)c1)c1cccc(S(=O)(=O)NCc2cccnc2)c1 | . | 55.4 | -2.4 | -7.7 | . | 11.8 | 84.3* | 71.5*
O=C(NNc1c([N+](=O)[O-])cc(C(F)(F)F)cc1[N+](=O)[O-])c1ccco1 | . | 60.9 | -3.8 | -16.4 | 0.2 | 3.9 | 69.4 | 57.5
SMILES | miR-122 sensor | NR2E3 ag-1 | NR2E3 ag-2 | 697 NFkB inh | FGF22 binding | Jurkat NFkB inh | NR2E3 ag confirm | VP16 counter
Cc1cc(C(=O)COC(=O)c2ccc(O)cc2O)c(C)n1-c1ccc(OC(F)F)cc1 | -4.1 | 54.8 | . | -22.9 | -0.3 | 34.9 | 3.1 | 25.0
O=C(Nc1nc(-c2ccc(S(=O)(=O)N3CCCC3)cc2)cs1)c1ccco1 | -10.2 | -18.8 | 3.0 | -44.3 | . | 12.0 | . | .
Cc1ccc(S(=O)(=O)N(C)C[C@H]2Oc3ccc(NC(=O)Nc4c(C)noc4C)cc3CC(=O)N([C@@H](C)CO)C[C@H]2C)cc1 | 1.7[16.7 µM] | . | . | . | -0.1 | . | . | .
COCCNC(=S)N/N=C(\C)c1ccccc1O | -8.5 | 66.4 | -0.1 | . | . | . | -72.9 | -49.7
Clc1ccccc1CSc1nnc(-c2ccncc2)o1 | -11.3 | -78.4 | 2.4 | -96.9 | . | -66.8 | . | .
Cc1ccccc1OCc1nnc(SCc2nc3ccccc3c(=O)[nH]2)n1C | 1.1 | 2.6 | 1.8 | . | 0.2 | . | . | .
O=C(Nc1ccc(-c2ccccc2)cc1)[C@H]1[C@H](CO)[C@H]2Cn3c(cccc3=O)[C@@H]1N2Cc1cncnc1 | 2.3[16.7 µM] | . | . | . | 0.0 | . | . | .
Cc1cc(/C=N/NC(=O)c2ccncc2)c(C)n1-c1ccccc1 | . | -2.4 | -0.6 | -24.5 | 0.0 | -2.8 | . | .
Cc1noc(C)c1NC(=O)Nc1cccc2c1O[C@H](CN(C)Cc1ccccc1)[C@@H](C)CN([C@@H](C)CO)C2=O | 4.6[16.7 µM] | . | . | . | -0.8 | . | . | .
O=C(NCc1ccco1)c1cccc(NC(=O)c2ccccc2)c1 | 3.3 | 50.4 | -2.5 | -1.7 | . | -10.1 | 23.3 | 21.7
O=C(N[C@H]1C=C[C@@H](CC(=O)N2CCOCC2)O[C@H]1CO)c1ccc2c(c1)OCO2 | . | . | . | . | 0.0 | . | . | .
O=C(NC1CCCCC1)N[C@@H]1C=C[C@@H](CC(=O)N2CCOCC2)O[C@H]1CO | . | . | . | . | -0.4 | . | . | .
COc1ccc(NS(=O)(=O)c2ccc(NC(=O)C3CC3)cc2)cc1 | 1.1 | 52.0 | 4.4 | -12.8 | 0.2 | -6.2 | 26.9 | 42.2
O=C(NCc1cccnc1)/C(=C/c1ccc(-c2ccc(Cl)cc2)o1)S(=O)(=O)c1ccccc1 | . | 89.9* | -0.8 | 26.4 | 0.3 | 31.2 | 47.4 | -31.5
CCOc1ccc(C(=O)O/N=C(\N)c2ccccn2)cc1 | -4.9 | 52.2 | . | -159.9 | 0.1 | 13.0 | -58.1 | -125.7

Screening results as filed in PubChem BioAssay.
